Source: ChEMBL document CHEMBL1132175, “Synthesis and in vivo evaluation of new contrast agents for cardiac MRI” (J Med Chem, 1999)
≈ marks a conversion by molar mass, not a printed value.

What was measured:
Mustela putorius furo [1] = assay: In vivo Myocardial MRI signal intensity (MRI IE)in ferrets induced by the compound at 50 umol/kg was measured at 30-60 min.; type: functional, Myocardium
How it was run: (§1)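 Ferrets received a bolus of 50 µmol/kg Gd complex. BAE and ABE were given as water-soluble pH 7 solutions; ABE used a 1.2-fold ligand excess and 10 mM Gd. BPE, BBE, BHE and BME were given in lecithin/cholesterol liposomes in 0.9% saline/20 mM HEPES pH 7.4. Myocardial signal was read on 1.5 T MRI (head coil) against an agarose phantom and compared with pre-agent control images. Imaging ran over 3 h.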

Mustela putorius furo [2] = assay: In vivo Myocardial MRI signal intensity (MRI IE)in ferrets induced by the compound at 50 umol/kg was measured at 180 min.; type: functional, Myocardium; how it was run: as §1
Mustela putorius furo [3] = assay: In vivo Myocardial MRI signal intensity (MRI IE)in ferrets induced by the compound at 50 umol/kg was measured at 0-10 min.; type: functional, Myocardium; how it was run: as §1
[4] = Aqueous solubility of the compound; type: physicochemical; conditions: water; read-out: S
How it was run: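 Gd–ligand 1:1 complexes were made from GdCl3 in water at pH 7.0 over a series of nominal concentrations around the expected precipitation point. Experimental concentration was taken as ΔR1(observed)/ρ1. ρ1 came from one well-dissolved sample whose Gd was measured by ICP-OES.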

Mustela putorius furo [5] = assay: In vivo Myocardial MRI signal intensity (MRI IE)in ferrets induced by the compound at 50 umol/kg was measured at 180 min; type: functional, Myocardium; how it was run: as §1

SMILES	solubility [4] [mM]	IE (Mustela putorius furo [1]) [%]	IE (Mustela putorius furo [2]) [%]	IE (Mustela putorius furo [3]) [%]	IE (Mustela putorius furo [5]) [%]
CCC(=O)OCCN(CCN(CCOC(=O)CC)CC(=O)N(CC(=O)O)CC(=O)O)CC(=O)N(CC(=O)O)CC(=O)O	7 (≈ 4250 µg/mL)	38.4	47.2	34.6	
CC(=O)OCCN(CCN(CCOC(C)=O)CC(=O)N(CC(=O)O)CC(=O)O)CC(=O)N(CC(=O)O)CC(=O)O	30 (≈ 17400 µg/mL)	10.1		87.2	10.1
CCCCCCCCCCCCCC(=O)OCCN(CCN(CCOC(=O)CCCCCCCCCCCCC)CC(=O)N(CC(=O)O)CC(=O)O)CC(=O)N(CC(=O)O)CC(=O)O	0.015 (≈ 13.7 µg/mL)	67.2	65.2	55.2	
CCCCCC(=O)OCCN(CCN(CCOC(=O)CCCCC)CC(=O)N(CC(=O)O)CC(=O)O)CC(=O)N(CC(=O)O)CC(=O)O	0.5 (≈ 345 µg/mL)	41.7	30.1	32.3	

More lines, main results first:

solubility [4] [mM]	SMILES	IE (Mustela putorius furo [1]) [%]	IE (Mustela putorius furo [2]) [%]	IE (Mustela putorius furo [3]) [%]	IE (Mustela putorius furo [5]) [%]
5 (≈ 3170 µg/mL)	CCCC(=O)OCCN(CCN(CCOC(=O)CCC)CC(=O)N(CC(=O)O)CC(=O)O)CC(=O)N(CC(=O)O)CC(=O)O	52.1	39.3	53.1	
25 (≈ 15200 µg/mL)	CCCC(=O)OCCN(CCN(CCOC(C)=O)CC(=O)N(CC(=O)O)CC(=O)O)CC(=O)N(CC(=O)O)CC(=O)O	43.6	38.5	42.8	
